The results in this text go back to ChEMBL document CHEMBL1127347, “Synthesis and biological activity of bile acid-derived HMG-CoA reductase inhibitors. The role of 21-methyl in recognition of HMG-CoA reductase and the ileal bile acid transport system” (J Med Chem, 1994).

For assay [1], the species on record is Oryctolagus cuniculus. In words: (§1) Tested for inhibition of Na+ -dependent [3H]taurocholate uptake into rabbit ileal brush border membrane vesicles. The format is functional. The method in brief:
(§2)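 Ileal brush border vesicles from male New Zealand white rabbits (4-5 kg), prepared by Mg2+ precipitation and kept in liquid nitrogen. Vesicles (50 μg protein) in 10 mM Tris-Hepes pH 7.4/300 mM mannitol were added to medium at 30 °C containing 50 μM [3H]taurocholate with 100 mM NaCl or 100 mM KCl. Uptake stopped at 60 s with ice-cold stop solution, then filtration and scintillation. Na+-dependent uptake taken as NaCl minus KCl uptake; mean ± SD, 3-10 independent experiments with different membrane preparations.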

The species named for assay [2] is Oryctolagus cuniculus. The description is as §1. The assay is classed as functional. The method in brief: as §2
This is another data set of the same source.

Another assay relates to HepG2. In words: Tested for inhibition of cholesterol biosynthesis in HEP G2 cells. The assay is classed as functional, cell-based. To be noted: Homo sapiens. In outline: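 HEP G2 cells seeded at 5×10^4 cells/cm², grown 24 h in RPMI 1640/10% FCS, then 24 h in 10% lipoprotein-deficient serum. Cholesterol isolated by TLC and counted, corrected for recovery of [3H]cholesterol.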

Assay [3] deals with T1, 3-hydroxy-3-methylglutaryl-coenzyme A reductase (Rattus norvegicus, UniProt P51639).
T1 sequence (P51639 whole entry): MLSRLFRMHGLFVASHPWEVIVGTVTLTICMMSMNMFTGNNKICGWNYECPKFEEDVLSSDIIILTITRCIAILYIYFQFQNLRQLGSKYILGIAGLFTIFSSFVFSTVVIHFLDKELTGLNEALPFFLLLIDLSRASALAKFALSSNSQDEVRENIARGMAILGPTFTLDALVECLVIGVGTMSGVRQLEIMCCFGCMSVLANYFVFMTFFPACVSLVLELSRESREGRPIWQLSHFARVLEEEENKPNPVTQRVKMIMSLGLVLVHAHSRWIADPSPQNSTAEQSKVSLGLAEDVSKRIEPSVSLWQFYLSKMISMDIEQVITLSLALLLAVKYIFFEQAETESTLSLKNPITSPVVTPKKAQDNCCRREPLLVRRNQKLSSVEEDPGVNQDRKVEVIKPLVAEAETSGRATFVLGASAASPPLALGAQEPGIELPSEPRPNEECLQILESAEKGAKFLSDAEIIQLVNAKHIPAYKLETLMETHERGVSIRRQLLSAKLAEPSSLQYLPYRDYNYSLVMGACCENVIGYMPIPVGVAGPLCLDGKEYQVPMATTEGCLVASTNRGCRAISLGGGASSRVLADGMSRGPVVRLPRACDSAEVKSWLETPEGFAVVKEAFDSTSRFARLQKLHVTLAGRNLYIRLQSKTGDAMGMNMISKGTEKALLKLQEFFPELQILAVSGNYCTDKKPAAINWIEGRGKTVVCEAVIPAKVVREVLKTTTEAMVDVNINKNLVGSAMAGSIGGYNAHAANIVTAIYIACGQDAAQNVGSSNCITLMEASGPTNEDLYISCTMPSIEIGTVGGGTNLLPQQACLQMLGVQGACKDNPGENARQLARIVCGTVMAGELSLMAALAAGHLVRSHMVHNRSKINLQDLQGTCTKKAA
In words: Tested for inhibition of rat liver microsomal HMG-CoA reductase. The method in brief:
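Microsomes came from livers of male Wistar rats (200-220 g) fed 2% cholestyramine for 10 days. Assay at pH 7.4 with 40 μg microsomal protein, NADP, glucose-6-phosphate and G6P dehydrogenase. Mevalonolactone separated on anion-exchange column and counted. Six concentrations in triplicate; IC50 read graphically, mean ± SD of three independent experiments.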
A general note: Liver microsomes are a subcellular fraction often used to study metabolism.

By IC25 is commonly meant the concentration needed for an effect of 25%. Low values mean greater potency, high ones weaker potency. Usually IC75 stands for the concentration at which the effect reaches the 75% level. A higher IC75 goes with weaker potency. In general, IC50 refers to the concentration needed to halve the response being measured. A higher IC50 goes with a need for much substance. `CC[C@H](C)C(=O)O[C@H]1C[C@@H](C)C=C2C=C[C@H](C)[C@H](CC[C@@H]3C[C@@H](O)CC(=O)O3)[C@H]21` [LOVASTATIN]: the IC25 in the assay filed under Oryctolagus cuniculus [1] worked out at 230 µM. Also, the IC75 in the assay filed under Oryctolagus cuniculus [1] was > 250 µM. Also, the IC50 in the assay filed under Oryctolagus cuniculus [2] is > 250 µM; with HepG2 it was 0.029 µM; in assay [3], 7 nM.
Turning to `CC[C@H](C)C(=O)O[C@H]1C[C@H]2[C@@H](CC[C@@H]3C[C@H](O)CC[C@@]32C)[C@@H]2CCC(CC[C@@H]3C[C@@H](O)CC(=O)O3)[C@@]12C` (stereo partly specified), in the assay filed under Oryctolagus cuniculus [1], the 25% effect level (IC25) was put at 87 µM. Besides, in the assay filed under Oryctolagus cuniculus [1], the IC75 is > 250 µM. In addition, the IC50 in the assay listed under Oryctolagus cuniculus [2] worked out at 170 µM; in the assay on HepG2, 1.8 µM; in assay [3] it was 200 nM.
In the assay listed under Oryctolagus cuniculus [1], `C[C@H](CCC(=O)O)[C@H]1CC[C@H]2[C@@H]3[C@H](O)C[C@@H]4C[C@H](O)CC[C@]4(C)[C@H]3C[C@H](O)[C@]12C` [CHOLIC ACID] yielded an IC25 of 40 µM and an IC75 of 152 µM. Further, the IC50 in the assay listed under Oryctolagus cuniculus [2] amounted to 83 µM.
As for `CC[C@H](C)C(=O)O[C@H]1C[C@H]2[C@@H](CC[C@@H]3C[C@H](O)CC[C@@]32C)[C@@H]2CCC([C@H](C)C[C@@H]3C[C@@H](O)CC(=O)O3)[C@@]12C` (stereo partly specified), in the assay listed under Oryctolagus cuniculus [1], the IC25 turned out to be 37 µM. Further, the IC75 in the assay filed under Oryctolagus cuniculus [1] was found to be 148 µM. In addition, the values for the half-maximal inhibitory concentration (IC50) (in the assay listed under Oryctolagus cuniculus [2]; with HepG2; in assay [3]) were 85 µM, 16.1 µM and 650 nM, respectively.
For `CC[C@H](C)C(=O)O[C@H]1C[C@H]2[C@@H](CC[C@@H]3C[C@H](O)CC[C@@]32C)[C@@H]2CCC(CC[C@H]3C[C@@H](O)CC(=O)O3)[C@@]12C` (stereo partly specified) the same measures were 87 µM, > 250 µM, 186 µM, 8.2 µM and 1000 nM.
For `CC[C@H](C)C(=O)O[C@H]1C[C@H]2[C@@H](CC[C@@H]3C[C@H](O)CC[C@@]32C)[C@@H]2CCC([C@H](C)C[C@H]3C[C@@H](O)CC(=O)O3)[C@@]12C` (stereo partly specified) the same measures were 47 µM, 166 µM, 92 µM, 54.8 µM and 7000 nM.
`C[C@H](CCC(=O)NCCS(=O)(=O)O)[C@H]1CC[C@H]2[C@@H]3[C@H](O)C[C@@H]4C[C@H](O)CC[C@]4(C)[C@H]3CC[C@]12C` [TAUROCHENODEOXYCHOLATE]: in the assay listed under Oryctolagus cuniculus [1], the 25% effect concentration (IC25) stood at 13 µM and it took 61 µM to reach the 75% level (IC75). This compound gave an IC50 in the assay filed under Oryctolagus cuniculus [2] of 28 µM.
